# According to ChEMBL document CHEMBL1765026, “Small molecule agonists of the orphan nuclear receptors steroidogenic factor-1 (SF-1, NR5A1) and liver receptor homologue-1 (LRH-1, NR5A2)” (J Med Chem, 2011):
# Activity calls are given as the source filed them. The rule behind the calls is not given here.
# Experiments:
# [1] = target: T1, Steroidogenic factor 1 (Homo sapiens, UniProt Q13285); experiment: Agonist activity at human SF-1 assessed as DAX1 1-23 peptide recruitment by TR-FRET assay; type: functional
# T1 sequence (Q13285 whole entry, the tested form may be a part): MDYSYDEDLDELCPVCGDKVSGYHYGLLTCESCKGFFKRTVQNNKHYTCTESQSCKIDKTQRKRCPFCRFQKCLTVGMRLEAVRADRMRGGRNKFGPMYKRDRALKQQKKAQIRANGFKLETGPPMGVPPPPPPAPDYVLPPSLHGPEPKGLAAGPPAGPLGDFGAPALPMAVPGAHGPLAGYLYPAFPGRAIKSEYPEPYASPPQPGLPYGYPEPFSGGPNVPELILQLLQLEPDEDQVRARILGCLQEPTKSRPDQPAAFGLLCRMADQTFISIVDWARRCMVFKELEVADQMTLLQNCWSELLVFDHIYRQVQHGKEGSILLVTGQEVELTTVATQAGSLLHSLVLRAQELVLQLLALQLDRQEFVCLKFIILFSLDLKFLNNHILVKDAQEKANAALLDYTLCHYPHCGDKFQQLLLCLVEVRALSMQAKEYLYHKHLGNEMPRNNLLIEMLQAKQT
# In short: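 Biotinylated, bacterially expressed human SF-1 LBD was bound to APC-streptavidin. Biotinylated DAX-1 peptide (aa 1–23) was bound to europium-streptavidin. Receptor and peptide were incubated with test compound, typically at 11 concentrations from 1 nm to 10 µM. Recruitment was read by TR-FRET as the 671/618 nm fluorescence ratio, and pEC50 was calculated from the dose–response curve.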
# [2] = target: T1, Steroidogenic factor 1; experiment: Agonist activity at human SF-1 assessed as DAX1 1-23 peptide recruitment by TR-FRET assay relative to control
# [3] = target: Nuclear receptor subfamily 5 group A member 2 (Homo sapiens) (UniProt O00482)
# Sequence of Nuclear receptor subfamily 5 group A member 2 (Homo sapiens) (O00482 whole entry, the tested form may be a part): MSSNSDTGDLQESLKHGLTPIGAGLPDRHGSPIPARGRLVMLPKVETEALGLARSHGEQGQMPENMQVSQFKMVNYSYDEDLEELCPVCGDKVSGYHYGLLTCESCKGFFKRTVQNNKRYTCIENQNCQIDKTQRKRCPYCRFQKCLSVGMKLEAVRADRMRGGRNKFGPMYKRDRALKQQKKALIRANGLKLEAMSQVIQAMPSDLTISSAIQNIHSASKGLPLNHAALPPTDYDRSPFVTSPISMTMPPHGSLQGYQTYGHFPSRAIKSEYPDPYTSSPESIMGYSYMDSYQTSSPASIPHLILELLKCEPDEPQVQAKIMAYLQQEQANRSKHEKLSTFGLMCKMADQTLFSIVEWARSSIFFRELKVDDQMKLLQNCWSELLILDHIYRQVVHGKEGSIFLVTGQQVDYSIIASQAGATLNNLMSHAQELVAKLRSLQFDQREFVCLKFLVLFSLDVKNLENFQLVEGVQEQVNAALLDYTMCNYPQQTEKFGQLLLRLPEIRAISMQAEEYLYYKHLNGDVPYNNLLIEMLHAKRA
# [4] = target: T1, Steroidogenic factor 1; experiment: Agonist activity at human SF-1 assessed as DAX1 1-23 peptide recruitment by TR-FRET assay relative to control
# [5] = target: Steroidogenic factor 1 (Mus musculus) (UniProt P33242); experiment: Displacement of dipalmitoyl phosphatidylinositol 4,5-bisphosphate from mouse SF-1 ligand binding domain at 1 uM after 16 hrs with Coomassie blue staining by PAGE method
# Sequence of Steroidogenic factor 1 (Mus musculus) (P33242 whole entry, the tested form may be a part): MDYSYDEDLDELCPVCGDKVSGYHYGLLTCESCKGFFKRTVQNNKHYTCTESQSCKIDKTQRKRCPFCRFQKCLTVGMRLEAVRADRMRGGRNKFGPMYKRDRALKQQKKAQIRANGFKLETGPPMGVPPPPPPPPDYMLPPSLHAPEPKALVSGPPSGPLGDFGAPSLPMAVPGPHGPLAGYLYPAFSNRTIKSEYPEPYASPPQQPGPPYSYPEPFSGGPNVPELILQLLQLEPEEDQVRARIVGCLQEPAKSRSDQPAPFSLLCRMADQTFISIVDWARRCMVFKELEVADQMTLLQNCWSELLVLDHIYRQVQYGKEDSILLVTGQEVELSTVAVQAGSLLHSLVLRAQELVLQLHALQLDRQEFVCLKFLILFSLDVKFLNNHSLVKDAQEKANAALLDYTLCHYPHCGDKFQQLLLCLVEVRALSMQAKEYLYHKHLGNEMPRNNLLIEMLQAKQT
# [6] = Solubility of the compound; type: physicochemical
# [7] = target: Steroidogenic factor 1 (Mus musculus) (UniProt P33242); experiment: Agonist activity at mouse SF-1 expressed in HEK293 cells assessed as increase in SHP mRNA levels after 24 hrs by RT-qPCR method; type: functional, cell-based
# In short: (§1)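 Stable HEK293 lines expressing Tet-inducible mouse SF-1 or empty vector were induced with 100 ng/mL Tet, with compound in DMSO added 16 h afterward. Cells were exposed to a dose series for 24 h. SHP mRNA was quantified by RT-qPCR relative to DMSO, with significance by p-value.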
# [8] = target: Steroidogenic factor 1 (Mus musculus) (UniProt P33242); experiment: Agonist activity at mouse SF-1 expressed in HEK293 cells assessed as increase in SHP mRNA levels at 5 uM after 24 hrs by RT-qPCR method; type: functional, cell-based; in short: as §1
# [9] = target: Steroidogenic factor 1 (Mus musculus) (UniProt P33242); experiment: Agonist activity at mouse SF-1 expressed in HEK293 cells assessed as increase in SHP mRNA levels at 10 uM after 24 hrs by RT-qPCR method; type: functional, cell-based
# In short: (§2)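 HEK293 cells stably carrying Tet-inducible, 3XFlag-tagged mouse SF-1 were induced with 100 ng/mL Tet, and compound in DMSO was added 16 h later. Cells were treated at 10 µM for 24 h. Transcript levels were measured by RT-qPCR and expressed relative to DMSO vehicle.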
# [10] = target: Steroidogenic factor 1 (Mus musculus) (UniProt P33242); experiment: Agonist activity at mouse SF-1 expressed in HEK293 cells assessed as increase in StAR mRNA levels at 10 uM after 24 hrs by RT-qPCR method; type: functional, cell-based; in short: as §2
# [11] = target: Steroidogenic factor 1 (Mus musculus) (UniProt P33242); experiment: Agonist activity at mouse SF-1 expressed in HEK293 cells assessed as increase in GOS2 mRNA levels at 10 uM after 24 hrs by RT-qPCR method; type: functional, cell-based; in short: as §2
# [12] = target: Steroidogenic factor 1 (Mus musculus) (UniProt P33242); experiment: Agonist activity at mouse SF-1 expressed in HEK293 cells assessed as increase in MeOx1 mRNA levels at 10 uM after 24 hrs by RT-qPCR method; type: functional, cell-based; in short: as §2
# [13] = system: NCI-H295RR; experiment: Inhibition of doxycycline induced proliferation in human NCI-H295RR cells; type: functional, cell-based
# [14] = target: T1, Steroidogenic factor 1; experiment: Inverse agonist activity at SF-1; type: functional
# [15] = target: Steroidogenic factor 1 (Mus musculus) (UniProt P33242); experiment: Displacement of dipalmitoyl phosphatidylinositol 4,5-bisphosphate from mouse SF-1 ligand binding domain at 100 uM after 16 hrs with Coomassie blue staining by PAGE method
# [16] = target: Nuclear receptor subfamily 5 group A member 2 (Homo sapiens) (UniProt O00482); experiment: Agonist activity at human LRH-1 ligand binding domain at 100 uM with Coomassie blue staining by PAGE method
smiles,measurement,setting,value
C=C(c1ccccc1)[C@@]12C[C@H](OC(C)=O)C[C@@H]1CC(CCCCCC)=C2c1ccccc1 (racemic),Ratio,[1],0.34
same,EC50,[2],200 nM
C=C(c1ccccc1)[C@@]12CCC[C@@H]1CC(CCCCCC)=C2c1ccc(CC)cc1 (racemic),pEC50,[3],inactive
same,pEC50,[4],inactive
C=C(CCCCCCCC)[C@@]12CCC[C@@H]1CC(CCCCCC)=C2c1ccccc1 (racemic),pEC50,[3],inactive
same,pEC50,[4],inactive
C=C(c1ccccc1)[C@@]12CC[C@@H](O)[C@@H]1CC(CCCCCC)=C2c1ccccc1 (racemic),Activity,[5],Active
same,solubility,[6],soluble
same,Activity,[7],Dose-dependent effect
same,Activity,[8],Active
same,Activity,[9],Active
same,Activity,[10],Active
same,Activity,[11],Active
same,Activity,[12],Active
C=C(c1ccc(CCCC)cc1)[C@@]12CCC[C@@H]1CC(CCCCCC)=C2c1ccccc1 (racemic),pEC50,[4],inactive
C=C(c1ccccc1)[C@@]12CCC[C@@H]1CC(CCCCCC)=C2CCCC (racemic),pEC50,[3],inactive
CCCCCCC1=C(c2ccccc2)[C@]2(OCC(C)CC)CCC[C@@H]2C1 (mixture of isomers),Ratio,[1],0.56
same,EC50,[2],200 nM
C=C(c1ccc(CC)cc1)[C@@]12CCC[C@@H]1CC(CCCCCC)=C2c1ccccc1 (racemic),pEC50,[3],inactive
same,pEC50,[4],inactive
C=C(c1ccccc1)[C@@]12CCC[C@@H]1CC=C2c1ccccc1 (racemic),pEC50,[3],inactive
same,pEC50,[4],inactive
C=C(c1ccc(C(C)(C)C)cc1)[C@@]12CCC[C@@H]1CC(CCCCCC)=C2c1ccccc1 (racemic),pEC50,[3],inactive
same,pEC50,[4],inactive
C=C(c1ccccc1)[C@@]12C[C@@H](OC(C)=O)C[C@@H]1CC(CCCCCC)=C2c1ccccc1 (racemic),pEC50,[3],inactive
same,pEC50,[4],inactive
C=C(c1ccccc1)[C@@]12CCC[C@@H]1CC(CCCCCC)=C2CCC (racemic),pEC50,[3],inactive
CCCCCCC1=C(c2ccccc2)[C@]2(OCCCCC)CCC[C@@H]2C1 (racemic),pEC50,[3],inactive
CCOC(=O)C(C)Oc1cccc2c(=O)n(CC(=O)Nc3ccc(OC)cc3)ccc12 (stereo not given),Activity,[13],Active
CCCCCCCOc1ccc(O)cc1,IC50,[14],7.3 µM
C=C(c1ccccc1)[C@@]12CCC[C@@H]1CC(CCCCCC)=C2CCCO (racemic),Activity,[15],inactive
same,Activity,[9],inactive
same,pEC50,[4],inactive
C=C(c1ccccc1)[C@@]12CCC[C@@H]1CC(CCCCCC)=C2C1CCCCC1 (racemic),Ratio,[1],0.59
same,EC50,[2],200 nM
C=C(c1ccccc1)[C@@]12CCC[C@@H]1CC([Si](C)(C)c1ccccc1)=C2c1ccccc1 (racemic),Ratio,[1],0.33
same,EC50,[2],63.1 nM
C=C(c1ccccc1)[C@@]12CCC[C@@H]1CC(CCCCCC)=C2CCCCCC (racemic),pEC50,[3],inactive
same,pEC50,[4],inactive
CCCCCCC1=C(c2ccccc2)[C@]2(OC)CCC[C@@H]2C1 (racemic),pEC50,[3],inactive
same,pEC50,[4],inactive
C=C(c1ccccc1)[C@@]12CN(Cc3ccccc3)C[C@@H]1CC(CCCCCC)=C2c1ccccc1 (racemic),solubility,[6],soluble
same,pEC50,[4],inactive
C=C(c1ccc(-c2ccccc2)cc1)[C@@]12CCC[C@@H]1CC(CCCCCC)=C2c1ccccc1 (racemic),pEC50,[3],inactive
same,pEC50,[4],inactive
C=C(CCCC)[C@@]12CCC[C@@H]1CC(CCCCCC)=C2c1ccccc1 (racemic),Ratio,[1],0.76
same,EC50,[2],200 nM
same,Activity,[15],inactive
same,Activity,[9],inactive
CCCCCCC1=C(c2ccccc2)[C@]2(OCCC)CCC[C@@H]2C1 (racemic),Ratio,[1],0.67
same,EC50,[2],200 nM
C=C(CCCCCC)[C@@]12CCC[C@@H]1CC(CCCCCC)=C2c1ccccc1 (racemic),pEC50,[3],inactive
same,pEC50,[4],inactive
C=C(c1ccc(OC)cc1)[C@@]12CCC[C@@H]1CC(CCCCCC)=C2c1ccccc1 (racemic),pEC50,[3],inactive
same,pEC50,[4],inactive
CCCCCCC1=C(c2ccccc2)[C@]2(OCc3ccccc3)CCC[C@@H]2C1 (racemic),pEC50,[4],inactive
C=C(c1ccccc1)[C@@]12CN(C)C[C@@H]1CC(CCCCCC)=C2c1ccccc1 (racemic),Activity,[5],Active
same,solubility,[6],soluble
same,Activity,[16],Active
same,Activity,[9],Active
same,Activity,[10],Active
same,Activity,[11],Active
same,Activity,[12],Active
CCCCCCO[C@@]12CCC[C@@H]1CC(CCCCCC)=C2c1ccccc1 (racemic),pEC50,[3],inactive
same,pEC50,[4],inactive
